rCAG binder-1: binders of r(CAG) RNA repeats, primary screen, biochemical, fluorescence; r(CAG) RNA repeat, TO-PRO-1 dye displacement fluorescence; hit rate 1.3% among 370,000; inhibition, % at 3 µM; AID 651821, 2012;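 active = inhibition above the plate cutoff, the mean of all test compounds on that plate plus 3 SD, cut at about 35% in these data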;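 also: higher means more dye released from RNA so lower well fluorescence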
NR2E3 ag-1: NR2E3 agonists in two-hybrid cells, primary screen, cell-based, luminescence, CHO-S, Gal4-NCOR/VP16-NR2E3; Photoreceptor-specific nuclear receptor (Homo sapiens), Q9Y5X4; inhibition of corepressor binding, % at 3.98 µM; luciferase; hit rate 0.35% among 360,000;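 active = inhibition above the mean of all tested compounds plus 3 SD, cut at about 70% in these data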;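 also: higher means lower luciferase signal from less NR2E3 corepressor binding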
Target sequence (Q9Y5X4 whole entry, looked up, the tested form may be a part): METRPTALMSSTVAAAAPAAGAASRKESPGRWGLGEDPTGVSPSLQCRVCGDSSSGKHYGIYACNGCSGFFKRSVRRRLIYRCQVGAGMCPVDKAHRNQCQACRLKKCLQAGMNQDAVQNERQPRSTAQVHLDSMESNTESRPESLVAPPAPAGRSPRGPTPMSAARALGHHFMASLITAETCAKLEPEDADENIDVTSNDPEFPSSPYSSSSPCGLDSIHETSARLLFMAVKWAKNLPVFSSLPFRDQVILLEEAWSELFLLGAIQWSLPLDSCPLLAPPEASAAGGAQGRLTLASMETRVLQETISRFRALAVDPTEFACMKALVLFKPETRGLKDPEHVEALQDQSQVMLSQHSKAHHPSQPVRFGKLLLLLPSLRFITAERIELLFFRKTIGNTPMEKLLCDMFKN
PG9 binder: binders of HIV-1 gp120 antibody PG9, primary screen, biochemical, TR-FRET. inhibition, % at 6.7 µM. TR-FRET gp120-PG9 antibody binding. hit rate 0.43% among 360,000; in the data active = inhibition above about 8.5%
NR2E3 ag-2: inhibitors of NR2E3-RetCOR corepressor binding, primary screen, NR2E3 agonist project, biochemical, TR-FRET, GST-NR2E3, biotin-RetCOR | Photoreceptor-specific nuclear receptor (Homo sapiens), Q9Y5X4 | 1536-well | inhibition of corepressor binding, % at 4.78 µM | hit rate 0.12% among 320,000 | AID 2300, 2010;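 active = percent inhibition above the cutoff of mean plus 3 SD of all tested compounds, set per screening campaign, cut at about 20% in these data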
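Test system: GST-NR2E3 and biotin-RetCOR proteins | Quantity: 1.35 nM GST-tagged NR2E3 final | Medium: Tris pH 7.5 | Also added: 7 nM biotin-RetCOR | Dosing: Compound at 4.8 µM, single dose | Timing: 5 h at 4 °C | Detection: Time-resolved FRET | Read-out basis: Percent inhibition | Benchmarks: Biotin wells as high control, 0.6% DMSO wells as low control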
Rev-erbA mod: modulators of Rev-erb alpha DNA binding, primary screen, biochemical, FITC-DNA, fluorescence polarization, uHTS; Nuclear receptor subfamily 1 group D member 1 (Homo sapiens), P20393; Rev-erbα–FITC-DNA binding, 90 min; activity, % at 10 µM; hit rate 0.79% among 370,000;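 active = activity above about 14%, limit read from the data; passing the limit was not always enough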
rCAG binder conf: small molecules binding CAG repeat RNA – biochemical, fluorescence, confirmation | shares compounds with rCAG binder-1 | r(CAG) RNA repeat, TO-PRO-1 dye displacement fluorescence | inhibition, % at 3 µM | hit rate 70% among 4,300;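 active = inhibition above a per-plate cutoff, the mean inhibition of sample wells plus 3 SD, cut at about 35% in these data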;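 also: loss of TO-PRO-1 fluorescence as compound displaces dye from 1x1 AA loop RNA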
DNA CAG counter: displacement of TO-PRO-1 from CAG DNA duplex, counter-screen for rCAG RNA repeat binder project, biochemical, fluorescence, TO-PRO-1 dye, d(CAG) DNA oligo; hit rate 94% among 4,300; inhibition, % at 3 µM; d(CAG) DNA oligo TO-PRO-1 dye displacement; shares compounds with rCAG binder-1;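 active = inhibition above its plate's cutoff, the mean test-well inhibition plus 3 SD, cut at about 4.8% in these data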;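 also: hits displace the dye from DNA and so lower well fluorescence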
dCAG dye DR: inhibitors of DNA CAG/GTC TO-PRO-1 complex, dose response, counter-screen for rCAG RNA repeat binder project, biochemical, fluorescence, TO-PRO-1 dye; hit rate 20% among 250; shares compounds with rCAG binder-1; DNA CAG/GTC duplex TO-PRO-1 dye displacement fluorescence; IC50, µM; AID 686960, 2013; in the data active = IC50 below about 10 µM
dCAG DNA bind: TO-PRO-1 dye complex inhibitors on d(CAG) DNA, dose response, counter-screen, biochemical, fluorescence, late stage | IC50, µM | d(CAG) DNA duplex TO-PRO-1 dye displacement | shares compounds with rCAG binder-1 | hit rate 80% among 30
rCAG binder-2: molecules binding r(CAG) RNA repeats, late stage dose response, late-stage follow-up, biochemical, fluorescence, dose response, powder samples. shares compounds with rCAG binder-1. r(CAG) RNA TO-PRO-1 dye displacement. IC50, µM. hit rate 100% among 30. AID 720651, 2013
Of the large screens only hits and unclear results are named; the others gave an inactive call (follow-up assays come after a bar, where shown). Sampled rows, rich in hits. Any-hit rate of the full collection: about 2.6%. Unless noted, no rule for the calls is given here.

COc1ccc(CN(C)C(C)C(=O)Nc2ccc(S(=O)(=O)N3CCCCC3)cc2)cc1F (stereo not given)	none
Cc1cccn2c(=S)[nH]nc12	none (no result: NR2E3 ag-2)
O=C(NNc1nc2ccc(Cl)cc2s1)c1cc(-c2cccs2)nc2ccccc12	rCAG binder-1 54.8 | rCAG binder conf 50.3 | DNA CAG counter 24.6
COc1ccc(C=NN(C)C(=O)Nc2cccc(Cl)c2)cc1OC	none (no result: NR2E3 ag-1, NR2E3 ag-2)
Cc1ccc2nc(N3C(=O)C(O)=C(C(=O)c4ccco4)C3c3ccc(C)o3)sc2c1 (stereo not given)	rCAG binder-1 49 | rCAG binder conf 72 | DNA CAG counter 33 | dCAG dye DR 3.8 | dCAG DNA bind 2 | rCAG binder-2 0.92
CCCCCOC(=O)C1C(c2ccccc2)C(C(=O)O)C1c1ccccc1 (stereo not given)	rCAG binder-1 35 | rCAG binder conf inactive | DNA CAG counter inactive
O=C(c1ccc(F)cc1)n1ccc2ccc(-c3ccc4ccn(Cc5ccccc5)c4c3)cc21	none (no result: NR2E3 ag-1, PG9 binder, NR2E3 ag-2)
CCCn1c(SCC(=O)Nc2ccc(F)c(Cl)c2)nc(O)cc1=O	none (no result: NR2E3 ag-2)
O=C(O)CSc1nnc(COc2cccc3ccccc23)n1Cc1ccccc1	rCAG binder-1 38 | rCAG binder conf 43 | DNA CAG counter 11
Cc1nn(-c2cccc(Cl)c2)c2c1C(c1ccncc1)C(C#N)=C(N)O2 (stereo not given)	rCAG binder-1 36 | rCAG binder conf inactive | DNA CAG counter 5.2
O=C(C1=C(O)C(=O)N(c2nc3ccc(Cl)cc3s2)C1c1ccco1)c1ccco1 (stereo not given)	rCAG binder-1 68 | rCAG binder conf 72 | DNA CAG counter 33 | dCAG dye DR 3.5 | dCAG DNA bind 2.9 | rCAG binder-2 1.3
Cc1ccccc1-c1nc2ccccc2c(=O)o1	none (no result: NR2E3 ag-2)
CCC(C)[C@H]1CNC(=O)C(=O)N1CCCCC1CCCCC1 (stereo not given in full)	none (no result: NR2E3 ag-2)
Cc1ccc(CNc2cc(-c3nn4c(C)nnc4s3)ccc2C)s1	none
O=c1[nH]c(=S)[nH]c2c1C(C1CCCCC1)OC(C1CCCCC1)C2 (stereo not given)	none (no result: NR2E3 ag-2)
COc1cccc(-c2cnc(C(O)c3ccc(C)cc3C)[nH]2)c1 (stereo not given)	none (no result: NR2E3 ag-2)
CC(C)C[C@H]1COc2cccc(N3CCCCC3)c2S(=O)(=O)N1	none (no result: NR2E3 ag-1, NR2E3 ag-2)
O=C(CSCc1ccccc1)Nc1cccc(C(=O)Nc2ccccc2C(=O)O)c1	rCAG binder-1 72 | rCAG binder conf 55 | DNA CAG counter 18
C=CCOc1cccc(C2C(C(=O)c3ccco3)=C(O)C(=O)N2Cc2ccncc2)c1 (stereo not given)	none

Screens deposited in PubChem BioAssay by several laboratories.
